Measured values reported in ChEMBL document CHEMBL2417400, “Discovery of a novel 5-carbonyl-1H-imidazole-4-carboxamide class of inhibitors of the HIV-1 integrase-LEDGF/p75 interaction” (Bioorg Med Chem, 2013).

Experiments:
[1] = Inhibition of recombinant His6-tagged HIV-1 integrase binding to FLAG-tagged LEDGF/p75 (unknown origin) interaction expressed in Escherichia coli BL21(DE3) treated 30 mins before LEDGF/p75 addition measured after 60 mins by AlphaScreen assay
How it was run: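 His6-IN (300 nM final) with compound for 30 min at 4 °C. FLAG-LEDGF/p75 (300 nM final) added for 60 min at 4 °C. Ni-chelate donor and anti-FLAG acceptor beads added, 1 h at 30 °C, light exposure minimized. Acceptor emission read. IC50 is the 50% inhibition of the interaction.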

[2] = biological target: T1, Human immunodeficiency virus type 1 integrase (Human immunodeficiency virus 1, UniProt Q7ZJM1); assay: Inhibition of recombinant His6-tagged HIV-1 integrase 3' strand transfer activity
[3] = Inhibition of recombinant His6-tagged HIV-1 integrase binding to FLAG-tagged LEDGF/p75 (unknown origin) interaction expressed in Escherichia coli BL21(DE3) at 20 uM treated 30 mins before LEDGF/p75 addition measured after 60 mins by quench assay
How it was run: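 Emission-quench counter-screen run like the IN–LEDGF/p75 AlphaScreen, with FLAG-tagged GST (500 nM final) instead of both proteins. Same buffer, Ni-chelate donor and anti-FLAG acceptor beads, 1 h at 30 °C, acceptor emission read. Reported as percent inhibition at a single compound concentration.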

[4] = test system: Human immunodeficiency virus 1; assay: Antiviral activity against HIV1 infected in human MT4 cells assessed as virus-induced cytopathic effect by MTT assay; format: functional, organism-based; settings: Human immunodeficiency virus 1, MT4
[5] = Cytotoxicity against human MT4 cells; format: cell-based
[6] = biological target: T1, Human immunodeficiency virus type 1 integrase; assay: Inhibition of recombinant His6-tagged HIV-1 integrase 3' processing activity

T1 sequence (Q7ZJM1 whole entry): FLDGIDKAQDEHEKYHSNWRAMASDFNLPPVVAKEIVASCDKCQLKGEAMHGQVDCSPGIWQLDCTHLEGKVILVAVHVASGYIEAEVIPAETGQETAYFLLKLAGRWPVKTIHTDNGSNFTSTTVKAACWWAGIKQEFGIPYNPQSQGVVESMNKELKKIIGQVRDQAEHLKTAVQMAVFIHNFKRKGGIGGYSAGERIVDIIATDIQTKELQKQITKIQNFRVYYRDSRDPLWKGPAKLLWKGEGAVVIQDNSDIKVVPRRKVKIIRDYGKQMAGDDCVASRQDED

Compound	IC50 [1] [µM]	IC50 [2] [µM]	inhibition [3] [%]	IC50 [6] [µM]	EC50 [4] [µM]	CC50 [5] [µM]
CNC(=O)c1[nH]cnc1C(=O)Nc1ccccn1	> 20	> 20	< 50	> 20	> 20	> 20
O=C(Nc1ccccn1)c1nc[nH]c1C(=O)N1CCOCC1	> 20	> 20	< 50	> 20	> 20	> 20
O=C(Nc1ccccc1O)c1nc[nH]c1C(=O)N1CCC(O)CC1	> 20	> 20	< 50	> 20	> 20	> 20
O=C(Nc1ccccn1)c1nc[nH]c1C(=O)O	13	> 20	< 50	> 20	> 20	> 20
O=C(Nc1ccc(F)cc1)c1nc[nH]c1C(=O)O	10	> 20	< 50	> 20	> 20	> 20
NNC(=O)c1[nH]cnc1C(=O)Nc1ccccn1	0.4	> 20	< 50	> 20	> 20	> 20
O=C(NCc1ccc(F)cc1)c1nc[nH]c1C(=O)O	> 20	> 20	< 50	> 20	> 20	> 20
O=C(Nc1ccccn1)c1nc[nH]c1C(=O)N1CCNCC1	> 20	> 20	< 50	> 20	> 20	> 20

The next lines start with results.

IC50 [1] [µM]	IC50 [2] [µM]	inhibition [3] [%]	IC50 [6] [µM]	Compound	EC50 [4] [µM]	CC50 [5] [µM]
> 20	> 20	< 50	> 20	O=C(Nc1ccccc1O)c1nc[nH]c1C(=O)N1CCOCC1	> 20	> 20
> 20	> 20	< 50	> 20	COC(=O)c1[nH]cnc1C(=O)Nc1ccc(F)cc1	> 20	> 20
> 20	> 20	< 50	> 20	O=C(Nc1ccccn1)c1nc[nH]c1C(=O)N1CCC(O)CC1	> 20	> 20
> 20	> 20	< 50	> 20	O=C(Nc1ccccc1O)c1nc[nH]c1C(=O)N1CCNCC1	> 20	> 20
5.3	> 20	< 50	> 20	O=C(Nc1ccc([N+](=O)[O-])cc1)c1nc[nH]c1C(=O)O	> 20	> 20
16	> 20	< 50	> 20	Cc1ccc(NC(=O)c2[nH]cnc2C(=O)NN)cc1	> 20	> 20
1	> 20	< 50	> 20	Nc1ccc(NC(=O)c2nc[nH]c2C(=O)O)cc1	> 20	> 20
6	> 20	< 50	> 20	O=C(Nc1ccccc1)c1nc[nH]c1C(=O)O	> 20	> 20
